Compounds with a hit are over-represented: about 1.8% of the library has one in this group of screens.
mABHD4 FP – ABHD4 inhibitors, primary screen, biochemical, fluorescence polarization, mouse; AID 720543, 2013; inhibition, % at 8.92 µM; 370,000 compounds, 0.54% hits; (Lyso)-N-acylphosphatidylethanolamine lipase (Mus musculus), Q8VD66; purified mABHD4, FP-Rh probe fluorescence polarization;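 active = inhibition exceeding the mean over every tested compound plus 3 SD, cut at about 30% in these data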;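 note: 0% = plate median of compound wells and 100% = S159A mutant with DMSO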
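Doses – 8.92 µM, single dose · Material – wild-type mouse ABHD4 protein · Replication – single well per compound (singlicate) · Measure – percent inhibition of probe binding, normalized to plate controls · Schedule – 45 min compound pre-incubation plus 60 min probe step, 25 °C · Detection – fluorescence polarization with parallel and perpendicular emission, 525/598 nm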
HTRA1 inh – HTRA1 serine protease inhibitors, primary screen, biochemical, fluorescence polarization, HTS. recombinant HTRA1, FP-rhodamine activity-based probe. inhibition, % at 5.96 µM. 340,000 compounds, 0.5% hits. AID 504803, 2011; in the data active = inhibition above about 36%;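 note: 0% = enzyme with DMSO and 100% = wells lacking enzyme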
SIAE inh – human SIAE inhibitors, primary screen, biochemical, fluorescence polarization, FP-Rh probe, 1536-well HTS; 370,000 compounds, 0.69% hits; inhibition, % at 9.66 µM; SIAE FP-Rh probe binding; Sialate O-acetylesterase (Homo sapiens), Q9HAT2;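 active = inhibition above a cutoff: mean of compounds within the control limits plus 3 SD of those, cut at about 17% in these data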;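 note: 0% = plate median of compound wells and 100% = probe without SIAE protein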
DDE Tn6 FP inh – inhibitors of Tn6 peptide binding to fibrin DD(E), primary screen, biochemical, fluorescence polarization, human fibrin, Tn6 probe | Fibrinogen beta chain (Homo sapiens), P02675 | Fibrin DD(E) TRITC-Tn6 fluorescence polarization displacement | inhibition, % at 8.3 µM | 370,000 compounds, 0.21% hits;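 active = inhibition above a per-campaign cutoff: mean of compounds within control limits plus 3 SD, cut at about 15% in these data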;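 note: 0% = median of all compound wells on the plate and 100% = blocking peptide control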
Target sequence (P02675 whole entry, looked up): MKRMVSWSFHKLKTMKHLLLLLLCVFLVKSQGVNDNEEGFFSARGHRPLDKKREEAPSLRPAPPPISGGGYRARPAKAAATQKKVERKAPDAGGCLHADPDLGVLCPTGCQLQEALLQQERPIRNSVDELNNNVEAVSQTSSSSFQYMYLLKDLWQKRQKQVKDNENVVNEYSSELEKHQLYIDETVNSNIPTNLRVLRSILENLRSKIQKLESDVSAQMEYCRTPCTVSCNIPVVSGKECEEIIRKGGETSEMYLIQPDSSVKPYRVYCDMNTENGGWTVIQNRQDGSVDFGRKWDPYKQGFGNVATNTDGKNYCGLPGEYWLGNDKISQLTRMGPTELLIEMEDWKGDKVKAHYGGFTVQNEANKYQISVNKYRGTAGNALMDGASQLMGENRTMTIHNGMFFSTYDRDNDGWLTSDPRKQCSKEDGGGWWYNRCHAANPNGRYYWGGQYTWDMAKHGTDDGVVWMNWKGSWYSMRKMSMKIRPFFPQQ
TCR-CD3 inh – inhibitors of human TCR-CD3 interaction, primary screen, biochemical, fluorescence, TAMRA-labeled TCR probe; inhibition, % at 9.4 µM; 360,000 compounds, 0.37% hits; AID 651800, 2012; in the data active = inhibition above about 19%;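 note: recombinant mutant TCR 2C K166C tagged with TAMRA read by polarization; 0% = receptor in buffer alone and 100% = receptor with positive control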
DDE Tn7 FP inh – inhibitors of Tn7 peptide binding to fibrin DD(E), primary screen, biochemical, fluorescence polarization, human fibrin, Tn7 probe; Fibrinogen beta chain (Homo sapiens), P02675; FP displacement of FITC-Tn7 peptide from fibrin DD(E); 0% = median of compound wells per plate; inhibition, % at 8.3 µM; 370,000 compounds, 0.13% hits; AID 720508, 2013;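 active = inhibition above the mean of compounds falling within the control limits plus 3 SD of them, cut at about 14% in these data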;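 note: 0% = plate median of compound wells and 100% = 10 µM Aha-Tn7 peptide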
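system = human fibrin DD(E) protein | quantity = DD(E) 2 µM final | medium = Tris/NaCl/CaCl2 buffer, pH 7.8 | also added = labelled Tn7 tracer, 0.1 µM | compound dosing = single point at 8.3 µM | timing = compound with protein 10 min, then 3 h after probe, room temperature | signal = FP measurement | benchmarks = Aha-Tn7 high control | repeats = one replicate per compound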
mABHD4 conf – ABHD4 inhibitors, retest, confirmation, biochemical, fluorescence polarization, mouse. shares compounds with mABHD4 FP. purified mABHD4, FP-Rh probe fluorescence polarization. inhibition, % at 8.92 µM. 1,800 compounds, 55% hits. AID 720658, 2013;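 active = mean inhibition across replicates above the hit cutoff set in the primary screen, cut at about 30% in these data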;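 note: 0% = wild-type ABHD4 with DMSO and 100% = catalytically dead S159A mutant with DMSO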
SIAE confirm – human SIAE inhibitors, retest, confirmation, biochemical, fluorescence polarization, FP-Rh probe, triplicate; SIAE FP-Rh activity-based probe; inhibition, % at 9.66 µM; shares compounds with SIAE inh; 2,300 compounds, 13% hits;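 active = mean inhibition of the replicates above the hit cutoff set in the primary screen, cut at about 17% in these data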;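 note: 0% = SIAE with DMSO and probe and 100% = probe without SIAE; inhibitors lower polarization as more probe stays unbound to SIAE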
Active calls of the source: *; · = no result given; + = active, no number.

SMILES	mABHD4 FP	HTRA1 inh	SIAE inh	DDE Tn6 FP inh	TCR-CD3 inh	DDE Tn7 FP inh	mABHD4 conf	others
Cc1c(/C=N/Nc2nc3ccccc3[nH]2)c2ccccc2n1C	41*	34	40*	-14	-8	2	70*	SIAE confirm=20*
Nc1cc(N)cc(C(=O)c2ccccc2)c1	44*	·	7	0	-2	-1	12
CN(C)c1cccc2c(S(=O)(=O)NCC3CCN(C(=O)C(=O)c4cccs4)CC3)cccc12	-6	·	1	-10	3	-2	·
Cc1cccc(Nc2cc(C)c3c(O)cccc3n2)c1C	30*	9	9	-16	-5	-3	42*
Cc1ccc(C(=O)COC(=O)C2CC3CCCC(C2)C3=O)cc1[N+](=O)[O-] (stereo not drawn)	42*	-7	-1	2	-2	-1	3
COc1ccc(-c2sc3cc4c(cc3c2C#CC2(N)CCCCC2)OCO4)cc1	32*	-49	0	-5	-1	3	30*
COC(=O)c1ccc(CC(=O)c2c(C)cc(O)cc2O)o1	38*	6	24*	3	10	-8	11	SIAE confirm=5
CCOc1ccc(-n2c(SCC(=O)Nc3ccc(S(=O)(=O)Nc4nccs4)cc3)nnc2-c2ccc(C(C)(C)C)cc2)cc1	-82	·	-51	2	·	-2	·
Cc1ccc(NC2=CC(=O)C(=O)c3ccccc32)c(C)c1	7	15	2	-3	-5	-1	·
Nc1[nH]n2c(=O)cc(-c3ccccc3)nc2c1N=Nc1ccc(S(N)(=O)=O)cc1	32*	14	-8	-2	-7	7	37*
CCOC(=O)c1c2c(n(C)c1C)C(=O)C(=O)c1ccc(Br)cc1-2	2	7	1	1	-4	0	·
Cc1ccc(-n2nc(C)c3c2OC(N)=C(C#N)C3c2ccco2)cc1 (stereo not drawn)	41*	8	14	4	-2	2	20
CCC(C)c1ccccc1NC(=O)COC(=O)c1ccc(C)c(NC(=O)c2ccco2)c1 (stereo not drawn)	49*	-20	-4	-2	5	0	-10
COc1cccc(C(=O)NCCn2ccc3ccccc32)c1	-9	0	2	-2	-5	1	·
O=C(N/N=C/c1c(O)n(Cc2ccccc2)c(=O)c2ccccc12)c1cccnc1	62*	23	26*	-14	3	-9	73*	SIAE confirm=12
CCOc1cc(/C=C2\N=C(SCC)SC2=O)cc([N+](=O)[O-])c1OC(C)=O	42*	22	-2	-14	-3	-2	83*
CCOC(=O)C1=CCN(S(=O)(=O)c2ccc([N+](=O)[O-])cc2)C1c1ccc(C)cc1 (stereo not drawn)	-1	·	-1	9	4	-2	·
O=C(O)c1[nH]c2ccccc2c1C(c1c(F)cccc1Cl)c1c(C(=O)O)[nH]c2ccccc12	42*	-3	5	-1	10	-3	50*
CC(C)CCNC(=O)C1CCN(S(=O)(=O)c2ccc3c(c2)CC(C)N3C(=O)C2CC2)CC1 (stereo not drawn)	-4	-8	1	9	-4	-2	·
O=C1CCC2(CCC(c3ccccc3)CC2)N1CCO (stereo not drawn)	1	·	2	-2	·	1	·
CCCc1ccc(Oc2cn[nH]c2-c2ccc(O)cc2O)cc1	-4	16	8	0	-3	-9	·
CC[C@H]1C=C[C@@H](C(=O)NS(=O)(=O)c2ccc(C)cc2)N(C(C)=O)C1	3	·	5	5	·	-4	·
O=C(O)c1cc([N+](=O)[O-])c(NCCC2=CCCCC2)c([N+](=O)[O-])c1	55*	-6	6	-3	0	4	66*
Cc1cc(C)c2c(c1)C1C=CCC1C(c1ccc(S(=O)(=O)N3CCOCC3)cc1)N2 (stereo not drawn)	5	-5	4	0	5	-5	·
COc1cccc(NC(=S)Nc2ccc(O)cc2)c1	34*	26	17*	7	6	-2	20	SIAE confirm=5
SMILES	mABHD4 FP	HTRA1 inh	SIAE inh	DDE Tn6 FP inh	TCR-CD3 inh	DDE Tn7 FP inh	mABHD4 conf	others
Cc1nc(C)c(-c2csc(Nc3ccc(O)c(C(=O)O)c3)n2)s1	45*	-3	-12	-4	6	8	31*
Cc1cccc(-c2cccc3c4c([nH]c23)[C@@H]2C[C@H](N(C)C(=O)Nc3ccccc3)[C@H]([C@H](C)O)CN2CC4)c1	-3	·	-3	-6	·	-14	·
N=C1S/C(=C\c2ccco2)C(=O)N1c1ccc2c(c1)OCO2	34*	17	21*	-5	3	1	-1	SIAE confirm=0
CCCc1ccc(-c2cc(NC(=O)Cc3c[nH]c4ccccc34)ccc2Nc2cccnc2)cc1	42*	·	11	6	9	9	39*
CC1SC(=S)N(c2ccc(N(C)C)cc2)C1=O (stereo not drawn)	33*	29	10	4	1	6	25
O=C(N/N=C/c1c(O)n(-c2ccccc2Cl)c(=O)c2ccccc12)c1cccnc1	22	31	9	5	11	-2	·
COc1cc(OC)cc(C(=O)NCCN2C(=O)C3C4C=CC(C4)C3C2=O)c1 (stereo not drawn)	5	·	3	2	·	4	·
C/C(=N/Nc1ccnc2cc(Cl)ccc12)c1ccc(N)cc1	30*	12	23*	-9	-1	-7	33*	SIAE confirm=13
CCC[C@H]1[C@@H](OC(=O)NCc2ccco2)CC[C@@]23CCCN2C(=O)CCC[C@@H]13	2	·	5	1	·	-2	·
COC(=O)[C@]12C[C@H](CC(=O)NCCCCc3ccccc3)C(=O)N(CCc3ccc(OC)c(OC)c3)C1=C[C@H](COCc1ccccc1)O[C@@H]2C	-6	·	-2	-6	·	3	·
CCOc1ccc(NC2=CC(=O)C(=O)c3ccccc32)cc1	32*	25	13	0	10	2	27
Oc1ccc2c(c1)OCC1(O)Cc3cc(O)c(O)cc3C21 (stereo not drawn)	110*	31	+	+	·	28*	129*	SIAE confirm=+
O=S(=O)(Nc1ccc(O)c2ncccc12)c1ccccc1F	39*	·	29*	-1	29*	-1	42*	SIAE confirm=10
